Results as given in publication PMC7429274 (ACS infectious diseases, 2020).
Primed or numbered codes have the meaning given here. Ends that are not written are not given here. FITC′ = fluorescein isothiocyanate label

What was measured:
[1] = system: P. aeruginosa (strain PAO1); test: Bacterial growth inhibition; format: cell-based, Pseudomonas aeruginosa; settings: Fig. S3
Summary of the method: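 PAO1 grown from overnight culture (diluted 1:100 in LB without NaCl) at 37°C, 5% CO₂, 200 rpm to mid-log (OD₆₀₀ 0.5), pelleted, resuspended in Mueller-Hinton broth to OD₆₀₀ 0.1 (~10⁷ CFU/mL). Serially diluted FITC-labelled peptide added in triplicate; gentamycin 10 μg/mL positive control, PBS mock. OD₆₀₀ read every 30 min for 16 h at 37°C, 5% CO₂. Background-corrected mean OD normalised to PBS wells, as percentage.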

[2] = system: P. aeruginosa aggregates (PAO1-mCherry) on A549 cells; test: Epithelial cell infection model, CLSM colocalization with bacteria; format: cell-based, Pseudomonas aeruginosa; settings: Cy5-labeled probes, Fig. S5
[3] = system: P. aeruginosa-infected wounds; test: In vivo optical imaging in mouse infected wound model; design: species or system female BALB/c athymic nude mice; settings: 6 h post probe injection, p<0.0035, Fig. S7
Summary of the method: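 Wounded mice (6 mm dorsal biopsies, 48 h recovery) had wounds inoculated with ~10⁷ cells of a 50:50 lux-tagged/TdTomato PAO1 mix or PBS. Cy5-labelled peptide probe (60 nmoles, tail vein) or PBS was injected 24 h later; groups n=4, 3, 2. Isoflurane-anaesthetised mice were imaged at 3, 6 and 18 h. Bioluminescence integration was 2 s; fluorescence excitation was 640 nm. ROI wound Cy5 was normalised to surrounding non-wound tissue.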

[4] = system: human primary neutrophils infected or not with PAO1-GFP+; test: Human primary neutrophil infection model, imaging flow cytometry; format: cell-based
[5] = system: flow cell-grown P. aeruginosa PAO1 biofilms; test: Peptide labeling of flow-grown biofilms by CLSM; format: cell-based, Pseudomonas aeruginosa; settings: 24 h flow cell biofilms; for Biofilm labeling (CLSM): 2 μM peptide in PBS, 1 h, room temperature; for Labeling pattern / localization within biofilms (CLSM): 2 μM peptide, single slice at mid-height
[6] = system: P. aeruginosa-infected wounds; test: Ex vivo CLSM of sectioned wound tissue; format: in vivo, female BALB/c athymic nude mice; settings: harvested after 18 h imaging
Summary of the method: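 Two 6 mm full-thickness dorsal wounds per mouse, occlusive dressing, 48 h recovery. Wounds were then inoculated with 60 μL containing ~10⁷ cells of a 50:50 mix of lux-tagged and TdTomato PAO1, or mock-treated with PBS. Cy5-labelled peptide probe, 60 nmoles, was given by tail vein 24 h later. After the 18 h imaging point, mice were CO₂-euthanised. Wounds were DAPI-stained (1 μg/mL, 10 min), fixed in 4% PFA for 24 h, OCT cryosectioned and imaged by CLSM.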

[7] = system: Human A549 type II alveolar epithelial cells; test: Epithelial cell infection model, CLSM colocalization with epithelial cells; format: cell-based; settings: uninfected A549 cells, Fig. S8
Summary of the method: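 A549 cells seeded at 20,000/well in RPMI 1640 with 10% FBS and 100 U pen/strep for 3 days to ~70% confluency, then prelabelled with 1 μM cell tracker blue for 20 min at 37°C. Washed twice in warm PBS, stained with 2 μM FITC-labelled peptide for 1 h at 37°C, washed twice, fixed in 4% paraformaldehyde for 30 min. CLSM with 60x oil objective.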

[8] = system: planktonic P. aeruginosa cells (PAO1, TdTomato); test: Probe binding to planktonic cells by flow cytometry; format: cell-based, Pseudomonas aeruginosa; settings: 10, 5 or 1 μM, 30 min, room temperature, Fig. S2
Summary of the method: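 PAO1 with constitutive TdTomato plasmid was diluted 1:100 in LB without NaCl and grown 3 h at 37°C, 200 rpm, to mid-log. Cells were pelleted, resuspended in PBS at 10⁸ CFU/mL, labelled with FITC-peptide, washed, and fixed in 4% PFA for 20 min. 10,000 events per sample, gated on FSC/SSC and excluding low-TdTomato events. FITC MFI was normalised to autofluorescence. Two biological replicates, mean ± standard deviation.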

(4Iph)(f)LPNSNHIKQGL-Cy5^b [4Iphf-HN17-Cy5]
Bactericidal effects against P. aeruginosa [1]: no bactericidal effects | Targeting in the epithelial cell infection model (Cy5 probes) [2]: biofilm specificity in the epithelial cell infection model | Cy5 signal enhancement in infected wounds vs PBS-treated wounds [3]: reached statistical significance compared to PBS-treated wounds | Percentage of neutrophils that were Cy5+ ([4]; each of the four populations): greater than 87% | Colocalization between Cy5 and GFP (similarity feature) ([4]; every cell, all infected neutrophils regardless of morphology): < 0.2 | Percentage of neutrophils that were Cy5+ ([4]; infected neutrophils with irregular morphology): 99.8% | Percentage of neutrophils that were Cy5+ ([4]; uninfected cells with normal morphology): 87.8% | Biofilm labeling (CLSM) [5]: retained similar biofilm targeting properties | Cy5 fluorescence in sectioned wound tissue (CLSM) ([6]; infected wound): intense, multi-focal pockets | Cy5 fluorescence in sectioned wound tissue (CLSM) ([6]; uninfected wound): minimal Cy5 fluorescence

(4Iph)(f)LPNSNHIKQGL-FITC^b [4Iphf-HN17-FITC]
Targeting of epithelial cells in the absence of infection [7]: did not target epithelial cells in the absence of infection | Biofilm labeling (CLSM) [5]: biofilm labeling was observed | Labeling pattern / localization within biofilms (CLSM) [5]: penetrated into biofilms | Labeling of planktonic P. aeruginosa cells (FITC MFI, flow cytometry) [8]: to a lesser degree than LG21-FITC and LL37-FITC

^aFITC-KRNQRMARYRRGT ({FITC′}-KRNQRMARYRRGT) [UBIsc-FITC, reference compound]
Biofilm labeling (CLSM) [5]: failed to label biofilms | Labeling of planktonic P. aeruginosa cells (FITC MFI, flow cytometry) [8]: minimal targeting of P. aeruginosa cells

^aFITC-LLGDFFRKSKEKIGKEFKRIVQRIKDFLRNLVPRTES [LL37-FITC, reference compound]
Biofilm labeling (CLSM) [5]: biofilm labeling was observed | Labeling pattern / localization within biofilms (CLSM) [5]: localized to the periphery of biofilms | Labeling of planktonic P. aeruginosa cells (FITC MFI, flow cytometry) [8]: greatest targeting of planktonic cells

^aFITC-LLPIVGNLLKSLLGWKRKRFG [LG21-FITC]
Targeting of epithelial cells in the absence of infection [7]: did not target epithelial cells in the absence of infection | Biofilm labeling (CLSM) [5]: biofilm labeling was observed | Labeling pattern / localization within biofilms (CLSM) [5]: localized to the periphery of biofilms | Labeling of planktonic P. aeruginosa cells (FITC MFI, flow cytometry) [8]: greatest targeting of planktonic cells

^aFITC-TGRAKRRMQYNRR [UBI29-41-FITC, reference compound]
Biofilm labeling (CLSM) [5]: failed to label biofilms | Labeling of planktonic P. aeruginosa cells (FITC MFI, flow cytometry) [8]: minimal targeting of P. aeruginosa cells

^aFITC-WPRRPWRR ({FITC′}-WPRRPWRR) [WR8-Pro-FITC]
Biofilm labeling (CLSM) [5]: complete lack of binding | Labeling of planktonic P. aeruginosa cells (FITC MFI, flow cytometry) [8]: minimal targeting of P. aeruginosa cells

^aFITC-WWKKWWKK [WK8-FITC]
Targeting of epithelial cells in the absence of infection [7]: moderate targeting of these cells | Biofilm labeling (CLSM) [5]: biofilm labeling was observed | Labeling pattern / localization within biofilms (CLSM) [5]: penetrated into biofilms | Labeling of planktonic P. aeruginosa cells (FITC MFI, flow cytometry) [8]: to a lesser degree than LG21-FITC and LL37-FITC

^aFITC-WWRRWWR [WR8-FITC]
Targeting of epithelial cells in the absence of infection [7]: moderate targeting of these cells | Biofilm labeling (CLSM) [5]: biofilm labeling was observed | Labeling pattern / localization within biofilms (CLSM) [5]: penetrated into biofilms | Labeling of planktonic P. aeruginosa cells (FITC MFI, flow cytometry) [8]: to a lesser degree than LG21-FITC and LL37-FITC
